According to ChEMBL document CHEMBL1144123, “Activity of triterpenoid glycosides from the root bark of Mussaenda macrophylla against two oral pathogens” (1999):
In brackets after ≈: the same amount, converted by molar mass. Activity calls are given as the source filed them. The rule behind the calls is not given here.

Experiments:
Porphyromonas gingivalis = assay: Antibacterial activity against Porphyromonas gingivalis after 48 hrs by microtiter plate method; format: functional
Summary of the method: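 Broth microdilution in trypticase soy broth-yeast extract with 0.05% cysteine hydrochloride, menadione (0.02 μg/mL), hemin (5 μg/mL) and 0.02% potassium nitrate. Inoculum 5 × 10^5 CFU/mL; serially diluted test agent, triplicates per concentration. Incubated anaerobically (10% H₂, 5% CO₂, 85% N₂), 37 °C, 48 h. Turbidity read at 650 nm; MIC = lowest concentration keeping absorbance <0.05.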

Streptococcus mutans = assay: Antibacterial activity against Streptococcus mutans after 48 hrs by microtiter plate method; format: functional
Summary of the method: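 Brain-heart infusion broth, inoculum 5 × 10^6 CFU/mL, serial dilutions of test agent in triplicate per concentration, 37 °C for 48 h. Controls were inoculated medium without test agent; blanks were uninoculated medium. Growth read spectrophotometrically at 650 nm; MIC taken as minimum concentration limiting turbidity to <0.05 absorbance.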

| Compound | Activity (Porphyromonas gingivalis) | MIC (Porphyromonas gingivalis) | MIC (Streptococcus mutans) |
| --- | --- | --- | --- |
| COc1cc(O)c2c(=O)c(O)c(-c3ccc(O)cc3)oc2c1 | Active | – | – |
| C[C@@H]1O[C@@H](OC(=O)[C@]23CCC(C)(C)C[C@H]2C2=CC[C@@H]4[C@@]5(C)C[C@H](O)[C@H](O[C@@H]6O[C@H](CO)[C@@H](O)[C@H](O)[C@H]6O)[C@@](C)(CO)[C@@H]5[C@H](O)C[C@@]4(C)[C@]2(C)C[C@H]3O)[C@H](O)[C@H](O)[C@H]1O | – | 78 µg/mL (≈ 94.1 µM) | > 1250 µg/mL |
| CC(=O)O[C@H]1CC[C@]2(C)[C@H]3CC=C4[C@@H]5CC(C)(C)CC[C@]5(C)CC[C@@]4(C)[C@]3(C)C[C@@H](O)[C@H]2C1(C)C | – | 78 µg/mL (≈ 161 µM) | > 1250 µg/mL |
| N=C(NCCCCCCNC(=N)NC(=N)Nc1ccc(Cl)cc1)NC(=N)Nc1ccc(Cl)cc1 [CHLORHEXIDINE] | – | 0.312 µg/mL (≈ 0.617 µM) | 0.312 µg/mL (≈ 0.617 µM) |
| O=c1c(O)c(-c2ccc(O)cc2)oc2cc(O)cc(O)c12 | Active | – | – |
| C/C(=C\C=C\[C@@H](C)[C@H]1CC[C@@]2(C)[C@@H]3CC[C@H]4C(C)(C)[C@@H](O[C@H]5O[C@@H](CO)[C@H](O)[C@@H](O[C@@H]6O[C@H](CO)[C@@H](O)[C@H](O)[C@H]6O)[C@@H]5O[C@@H]5O[C@H](CO[C@H]6O[C@@H](CO)[C@H](O)[C@@H](O)[C@@H]6O)[C@@H](O)[C@H](O)[C@H]5O[C@@H]5O[C@@H](C)[C@H](O)[C@@H](O)[C@H]5O)CC[C@@]45C[C@@]35CC[C@]12C)C(=O)O | – | 156 µg/mL (≈ 125 µM) | > 1250 µg/mL |
| C[C@@H]1O[C@@H](OC(=O)[C@]23CCC(C)(C)C[C@H]2C2=CC[C@@H]4[C@@]5(C)C[C@H](O)[C@H](O[C@@H]6O[C@H](CO)[C@@H](O)[C@H](O)[C@H]6O)C(C)(C)[C@@H]5[C@H](O)C[C@@]4(C)[C@]2(C)C[C@H]3O)[C@H](O)[C@H](O)[C@H]1O | – | 312 µg/mL (≈ 384 µM) | > 1250 µg/mL |
| CC1(C)CC[C@]2(C(=O)O[C@@H]3O[C@H](CO)[C@@H](O)[C@H](O)[C@H]3O)[C@H](O)C[C@]3(C)C(=CC[C@@H]4[C@@]5(C)C[C@H](O)[C@H](O)C(C)(C)[C@@H]5[C@H](O)C[C@]43C)[C@@H]2C1 | – | 312 µg/mL (≈ 468 µM) | > 1250 µg/mL |
| CC1(C)CC[C@]2(C(=O)O)CC[C@]3(C)C(=CC[C@@H]4[C@@]5(C)CC[C@H](O)C(C)(C)[C@@H]5CC[C@]43C)[C@@H]2C1 [OLEANOLIC_ACID] | – | 625 µg/mL (≈ 1370 µM) | – |
| O=c1c(O)c(-c2cc(O)c(O)c(O)c2)oc2cc(O)cc(O)c12 | Active | – | – |
| CC(=O)O[C@H]1CC[C@]2(C)[C@H]3CC=C4[C@@H]5CC(C)(C)CC[C@]5(C(=O)O)CC[C@@]4(C)[C@]3(C)CC[C@H]2C1(C)C [ACETYL OLEANOLIC ACID] | – | 39 µg/mL (≈ 78.2 µM) | > 1250 µg/mL |
